Measurements from ChEMBL document CHEMBL4765452, “Discovery of (E)-N-(4-methyl-5-(3-(2-(pyridin-2-yl)vinyl)-1H-indazol-6-yl)thiazol-2-yl)-2-(4-methylpiperazin-1-yl)acetamide (IHMT-TRK-284) as a novel orally available type II TRK kinase inhibitor capable of overcoming multiple resistant mutants” (Eur J Med Chem, 2020).
pEC50, pIC50: −log10 of the molar value. Calls of active or inactive are those of the source. The calls are words filed in the database; no cut-off is given here.

Columns and labels:
[1] = tested on: BaF3; experiment: Inhibition of LMNA fused TRKA G667S mutant (unknown origin) transfected in mouse BAF3 cells assessed as growth inhibition after 72 hrs by CCK8 assay; type: cell-based; conditions: Homo sapiens
[2] = biological target: Mast/stem cell growth factor receptor Kit (Homo sapiens, UniProt P10721); experiment: Inhibition of human KIT by Z-LYTE or ADP-Glo assay
Outline: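 Purified kinase proteins tested biochemically in Z'LYTE or ADP-Glo format.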

[3] = Inhibition of LMNA fused TRKA V573M mutant (unknown origin) transfected in mouse BaF3 cells assessed as reduction in phosphorylation at Y490 residue after 2 hrs by Western blot analysis; conditions: Homo sapiens, BaF3, 2 h
[4] = biological target: High affinity nerve growth factor receptor (Homo sapiens, UniProt P04629, G595R); experiment: Inhibition of LMNA fused TRKA G595R mutant (unknown origin) transfected in mouse BaF3 cells assessed as reduction in phosphorylation at Y490 residue after 2 hrs by Western blot analysis; type: cell-based
[5] = biological target: High affinity nerve growth factor receptor (Homo sapiens, UniProt P04629, G667C); experiment: Inhibition of LMNA fused TRKA G667C mutant (unknown origin) transfected in mouse BaF3 cells assessed as reduction in phosphorylation at Y490 residue after 2 hrs by Western blot analysis; type: cell-based
Outline: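 Isogenic BaF3 lines, made in-house, grown in RPMI 1640 with 10% FBS and 1% penicillin/streptomycin at 37 °C under 5% CO2. Serially diluted compound added for 2 h. Cells collected and lysed, and lysates analysed by western blotting for phospho-TRK. EC50 derived from the blots.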

[6] = Inhibition of LMNA fused TRKA G667S mutant (unknown origin) transfected in mouse BaF3 cells assessed as reduction in phosphorylation at Y490 residue after 2 hrs by Western blot analysis; conditions: Homo sapiens, BaF3, 2 h
[7] = tested on: KM12-Luc; experiment: Induction of apoptosis in human KM-12-LUC cells assessed as increase in cleaved PARP level after 24 hrs by Western blot analysis; type: functional, cell-based; conditions: dose 0.01-10 µM
Outline: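 KM-12-LUC cells cultured in RPMI 1640 with 10% FBS and 1% penicillin/streptomycin at 37 °C, 5% CO2. Serially diluted compound added for 24 h. Apoptosis read by western blot for PARP cleavage, with β-actin as loading control.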

[8] = tested on: KM12-Luc; experiment: Induction of cell cycle arrest in human KM-12-LUC cells assessed as accumulation at G0/G1 phase at 0.01 to 10 uM after 24 hrs by PI/RNase staining based flow cytometric analysis; type: functional; conditions: dose 0.01-10 µM
Outline: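 KM-12-LUC cells treated with DMSO or serially diluted compound. Cells fixed in cold 70% ethanol overnight at −20 °C, then stained with PI/RNase buffer. Cell cycle distribution measured by flow cytometry.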

[9] = Tmax in mouse at 10 mg/kg, po; type: ADME, organism-based; conditions: in vivo
Outline: (§1)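 Single-dose PK in mice, Sprague Dawley rats and beagle dogs, given i.v. (1 mg/kg) or p.o. (10 mg/kg mice and rats; 5 mg/kg dogs). AUC0-t, T1/2, Tmax and oral bioavailability (F) derived from plasma profiles.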

[10] = Cmax in mouse at 10 mg/kg, po; type: ADME, organism-based; set-up: route oral, dose 10 mg/kg; conditions: in vivo
[11] = AUC (0 to t) in Sprague-Dawley rat at 1 mg/kg, iv; type: ADME, organism-based; set-up: dose 1 mg/kg; conditions: in vivo
Outline: (§2)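 Intravenous and oral arms were run in parallel in each species (mice, Sprague Dawley rats, beagle dogs). Exposure is reported as AUC0-t in ng/mL·h.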

[12] = Tmax in Sprague-Dawley rat at 1 mg/kg, iv; type: ADME, organism-based; conditions: in vivo; outline: as §1
[13] = Half life in Sprague-Dawley rat at 10 mg/kg, po; type: ADME, organism-based; conditions: in vivo
[14] = Cmax in Sprague-Dawley rat at 1 mg/kg, iv; type: ADME, organism-based; set-up: route intravenous, dose 1 mg/kg; conditions: in vivo
[15] = AUC (0 to t) in Beagle dog at 5 mg/kg, po; type: ADME, organism-based, Canis lupus familiaris; set-up: dose 5 mg/kg; conditions: in vivo; outline: as §2
[16] = Half life in Beagle dog at 1 mg/kg, iv; type: ADME, organism-based, Canis lupus familiaris; conditions: in vivo
[17] = Apparent volume of distribution in Beagle dog at 1 mg/kg, iv; type: ADME, organism-based, Canis lupus familiaris; conditions: in vivo, read-out: Vz
[18] = Antitumor activity against human […] cells xenografted in nude mouse assessed as tumor growth inhibition at 80 mg/kg, po administered once daily for 10 days relative to control; type: functional; conditions: KM12-Luc, 240 h, time 10 day, read-out: TGI
Outline: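 Nu/nu mice given 5 million KM-12-LUC cells in DMEM, 1:1 with matrigel, injected subcutaneously into the right flank; oral gavage started at tumor size 150–200 mm³, 5 mice per group, compound in 0.5% methylcellulose/0.4% Tween 80 in ddH₂O; body weight and tumor volume [(W²×L)/2] measured daily; TGI versus vehicle.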

[19] = tested on: BaF3; experiment: Antitumor activity against mouse BAF3 cells harboring LMNA fused TRKA-G667S mutant allografted in nude mouse assessed as tumor growth inhibition at 40 mg/kg, po administered twice daily for 10 days relative to control; type: functional; conditions: 240 h, time 10 day, read-out: TGI
Outline: (§3)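 Nu/nu mice given 1 million BaF3 cells (TEL-TRKA, TEL-TRKB, TEL-TRKC, LMNA-TRKA-F589L or LMNA-TRKA-G667S) in DMEM, 1:1 with matrigel, injected subcutaneously into the right flank; oral gavage began at 200–400 mm³, 5 mice per group, compound in 0.5% methylcellulose/0.4% Tween 80 in ddH₂O, 10 days; tumor volume [(W²×L)/2] and body weight recorded daily; TGI versus vehicle.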

[20] = tested on: BaF3; experiment: Antitumor activity against mouse BAF3 cells harboring TEL fused TRKA allografted in nude mouse assessed as tumor growth inhibition at 40 mg/kg, po administered once daily for 10 days relative to control; type: functional; conditions: 240 h, time 10 day, read-out: TGI; outline: as §3
[21] = tested on: BaF3; experiment: Antitumor activity against mouse BAF3 cells harboring TEL fused TRKB allografted in nude mouse assessed as tumor growth inhibition at 40 mg/kg, po administered once daily for 10 days relative to control; type: functional; conditions: 240 h, time 10 day, read-out: TGI; outline: as §3
[22] = Toxicity in mouse xenografted with mouse BAF3 cells harboring TEL fused TRKA assessed as effect on body weight at 40 to 80 mg/kg, po administered once daily for 10 days; type: organism-based; conditions: in vivo, 240 h, dose 40-80 mg/kg/day, time 10 day
Outline: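 nu/nu mice were given subcutaneous right-flank implants in 1:1 DMEM/matrigel: 1 million BaF3 fusion cells or 5 million KM-12-LUC cells. Oral gavage started at 150–200 mm3 (xenograft) or 200–400 mm3 (allograft). Dosing used 40 or 80 mg/kg in HKI vehicle (0.5% methylcellulose/0.4% Tween 80 in ddH2O), with 5 mice per group. Body weight was recorded daily and behaviour observed.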

[23] = tested on: BaF3; experiment: Antitumor activity against mouse BAF3 cells harboring TEL fused TRKB allografted in nude mouse assessed as tumor growth inhibition administered orally once daily for 10 days; type: functional, cell-based; conditions: dose 40-80 mg/kg/day, time 10.0 day; outline: as §3
[24] = biological target: High affinity nerve growth factor receptor (Homo sapiens, UniProt P04629); experiment: Inhibition of TRKA in human KM-12-LUC cells assessed as reduction in AKT phosphorylation at S473 residue after 2 hrs by Western blot analysis; type: cell-based, KM12-Luc
Outline: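 KM-12-LUC (TPM3-TRKA fused colon cancer cells) grown in RPMI 1640 with 10% FBS and 1% penicillin/streptomycin at 37 °C under 5% CO2. Serially diluted compound added for 2 h. Lysates western blotted for phospho-AKT (T308/S473) and phospho-ERK1/2 (T202/Y204).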

High affinity nerve growth factor receptor (Homo sapiens, UniProt P04629, G595R), sequence (P04629 33-796 G595R limits assumed): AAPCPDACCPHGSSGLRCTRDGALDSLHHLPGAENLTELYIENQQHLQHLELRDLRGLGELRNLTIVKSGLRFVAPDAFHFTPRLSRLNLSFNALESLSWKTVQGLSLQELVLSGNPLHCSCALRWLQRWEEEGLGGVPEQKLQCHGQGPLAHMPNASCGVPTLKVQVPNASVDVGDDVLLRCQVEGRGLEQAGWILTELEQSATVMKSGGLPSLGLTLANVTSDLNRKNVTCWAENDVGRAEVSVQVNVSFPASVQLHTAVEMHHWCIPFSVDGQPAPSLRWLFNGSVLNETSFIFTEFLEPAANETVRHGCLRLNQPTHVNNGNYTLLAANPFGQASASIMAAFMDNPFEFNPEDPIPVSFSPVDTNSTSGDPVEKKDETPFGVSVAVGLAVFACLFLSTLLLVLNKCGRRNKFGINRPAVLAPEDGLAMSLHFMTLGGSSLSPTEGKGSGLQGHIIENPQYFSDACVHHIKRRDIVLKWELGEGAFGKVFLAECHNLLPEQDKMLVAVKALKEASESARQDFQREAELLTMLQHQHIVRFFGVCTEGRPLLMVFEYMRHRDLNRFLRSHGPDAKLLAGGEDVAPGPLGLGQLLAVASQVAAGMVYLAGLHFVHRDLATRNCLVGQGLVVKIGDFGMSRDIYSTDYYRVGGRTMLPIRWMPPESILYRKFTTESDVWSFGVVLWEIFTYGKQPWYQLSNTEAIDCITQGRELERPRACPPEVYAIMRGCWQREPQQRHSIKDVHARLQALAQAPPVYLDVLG
Mast/stem cell growth factor receptor Kit, sequence (P10721 whole entry): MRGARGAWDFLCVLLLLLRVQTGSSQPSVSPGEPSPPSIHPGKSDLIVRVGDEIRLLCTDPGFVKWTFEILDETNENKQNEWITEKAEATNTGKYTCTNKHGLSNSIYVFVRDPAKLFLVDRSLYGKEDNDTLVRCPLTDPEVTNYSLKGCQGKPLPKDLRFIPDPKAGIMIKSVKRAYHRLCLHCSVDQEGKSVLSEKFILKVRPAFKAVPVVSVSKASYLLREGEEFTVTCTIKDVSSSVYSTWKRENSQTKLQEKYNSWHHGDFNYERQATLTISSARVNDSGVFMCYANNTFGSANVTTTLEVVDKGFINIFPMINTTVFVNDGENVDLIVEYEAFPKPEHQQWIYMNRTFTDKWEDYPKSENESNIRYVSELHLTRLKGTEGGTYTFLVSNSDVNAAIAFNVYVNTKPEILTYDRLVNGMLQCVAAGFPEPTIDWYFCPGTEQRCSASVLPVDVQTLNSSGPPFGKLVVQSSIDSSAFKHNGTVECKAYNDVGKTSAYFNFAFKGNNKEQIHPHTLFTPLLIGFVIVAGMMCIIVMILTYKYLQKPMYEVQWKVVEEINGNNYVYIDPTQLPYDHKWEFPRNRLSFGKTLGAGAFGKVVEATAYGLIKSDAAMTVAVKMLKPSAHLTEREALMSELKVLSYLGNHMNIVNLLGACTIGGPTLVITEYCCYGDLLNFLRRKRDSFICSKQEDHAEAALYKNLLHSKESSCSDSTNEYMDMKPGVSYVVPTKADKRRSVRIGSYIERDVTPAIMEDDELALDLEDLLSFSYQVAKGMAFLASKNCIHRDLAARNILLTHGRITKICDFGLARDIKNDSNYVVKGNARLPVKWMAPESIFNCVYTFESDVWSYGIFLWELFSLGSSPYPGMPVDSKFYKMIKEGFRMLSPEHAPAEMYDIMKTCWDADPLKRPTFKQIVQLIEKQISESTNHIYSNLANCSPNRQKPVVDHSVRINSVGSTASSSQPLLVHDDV
High affinity nerve growth factor receptor (Homo sapiens, UniProt P04629, G667C), sequence (P04629 33-796 G667C limits assumed): as the sequence (P04629 33-796 G595R limits assumed) above, with R563G, G635C counted along it
High affinity nerve growth factor receptor (Homo sapiens, UniProt P04629), sequence (P04629 whole entry, the tested form may be a part): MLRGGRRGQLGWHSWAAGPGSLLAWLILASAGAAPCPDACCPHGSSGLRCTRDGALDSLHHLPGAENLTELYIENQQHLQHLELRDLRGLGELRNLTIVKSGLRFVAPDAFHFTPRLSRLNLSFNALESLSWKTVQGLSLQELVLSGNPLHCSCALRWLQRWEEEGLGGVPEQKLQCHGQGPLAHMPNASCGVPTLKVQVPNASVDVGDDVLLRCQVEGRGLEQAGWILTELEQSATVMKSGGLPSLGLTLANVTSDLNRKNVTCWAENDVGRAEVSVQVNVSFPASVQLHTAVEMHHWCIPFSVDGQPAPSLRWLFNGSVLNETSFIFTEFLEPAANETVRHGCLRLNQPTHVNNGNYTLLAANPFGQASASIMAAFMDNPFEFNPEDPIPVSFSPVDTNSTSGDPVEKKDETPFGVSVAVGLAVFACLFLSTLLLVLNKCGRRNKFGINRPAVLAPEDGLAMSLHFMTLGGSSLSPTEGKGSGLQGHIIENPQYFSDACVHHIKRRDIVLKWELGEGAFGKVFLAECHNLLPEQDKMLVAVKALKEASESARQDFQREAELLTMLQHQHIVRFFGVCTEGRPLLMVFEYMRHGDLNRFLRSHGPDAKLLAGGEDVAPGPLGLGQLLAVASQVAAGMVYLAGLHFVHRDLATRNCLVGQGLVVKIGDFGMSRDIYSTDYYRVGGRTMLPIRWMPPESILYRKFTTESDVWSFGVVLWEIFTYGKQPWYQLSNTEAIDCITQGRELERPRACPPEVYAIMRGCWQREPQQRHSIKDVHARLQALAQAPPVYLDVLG

GI50 [1]: 2 nM
pIC50 [2]: 5.66
pEC50 [3]: 7.89
pEC50 [4]: 6.92
pEC50 [5]: 7.17
pEC50 [6]: 7.13
Tmax [9]: 90 min
Cmax [10]: 258 ng/mL
AUC(0-t) [11]: 393 ng·h/mL
Tmax [12]: 1.8 min
t1/2 [13]: 150 min
Cmax [14]: 363 ng/mL
AUC(0-t) [15]: 464 ng·h/mL
t1/2 [16]: 1.8 min
Vd [17]: 17.5 L/kg
pEC50 [24]: > 7.52
Compound: Cc1nc(NC(=O)CN2CCN(C)CC2)sc1-c1ccc2c(/C=C/c3ccccn3)n[nH]c2c1
Activity [7]: Dose-dependent effect
Activity [8]: Active
inhibition in vivo at 80 mg/kg/day [18]: 94.7%
inhibition in vivo at 40 mg/kg [19]: 64.9%
inhibition in vivo at 40 mg/kg/day [20]: 52.2%
inhibition in vivo at 40 mg/kg/day [21]: 83.1%
Activity [22]: Non-Toxic
Activity [23]: Dose-dependent effect
